# Measurements as given in PubChem BioAssay.
# Activity calls are given as the source filed them.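 How the source made its calls, unless noted: active means viability at or below 10% of carrier control in both of two separate runs; inconclusive means viability at or below 10% in only one of the two runs; inactive means the rest.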
# How the values were obtained:
# [1] = SK-BR-3 cell growth inhibitors, pilot screen, 24 h, human (AID 572); settings: SK-BR-3 viability, CellTiter-Glo luminescence, at 10 µM, stronger effect = lower value;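 further: compound exposure lasted between 18 and 24 h rather than exactly 24 h; 100% = carrier-treated control wells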
# [2] = HUVEC growth inhibition – cell-based, human, primary screen (AID 575;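 active means viability at or below 30% in both replicate assays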;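 further: 100% = median of untreated cell wells with 0.1% DMSO on each plate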); settings: HUVEC proliferation, CellTiter-Glo luminescence, 72 h; at 10 µM; stronger effect = lower value
# In short: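 system = HUVEC primary cells | amount = 1250 cells/well | buffer or medium = supplemented EBM, 2% fetal bovine serum | dosing = single-point 10 µM, DMSO 0.1% final | times = 72 h compound incubation | detection = CTG luminescence | read-out = % viability relative to median vehicle-well signal on each plate | control set = vehicle and MePR control wells | format = collagen-coated 384-well format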
# [3] = growth inhibitors of H69AR lung tumor, primary screen, human, duplicate replicates (AID 580;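 active means viability at or under a set limit in both replicates, limit being median viability minus 3 SD, cut at about 48% in these data, passing the limit was not always enough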;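 further: 100% = mean luminescence of untreated wells and 0% = no signal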); settings: H69AR lung tumor cells viability, ATP luminescence, 72 h; at 10 µM; stronger effect = lower value
# [4] = reversal of MRP1-mediated doxorubicin resistance, pilot screen, H69AR cells, doxorubicin co-treatment (AID 601;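 active means viability loss from added drug above about 55%, and viability with drug at most 40%, in both replicates, limit read from the data, passing the limit was not always enough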); settings: CellTiter-Glo, 72 h, at 10 µM; for differential viability (reversal): stronger effect = higher value
# [5] = 384-well plate pilot, post-Golgi transport modulator project, inhibition of yeast transport mutant growth (AID 636; in the data active means inhibition above about 31%); settings: absorbance 615 nm, about 18 h, stronger effect = higher value
# [6] = growth suppression of yeast trafficking mutant, preliminary HTS, modulators of trafficking downstream of Golgi apparatus project, 1536-format plate, OD 615 nm (AID 637; in the data active means inhibition above about 30%); settings: yeast transport mutant growth, absorbance 615 nm, 18 h; stronger effect = higher value
# [7] = H69AR cells + 2 uM doxorubicin, measured here: viability with 2 uM doxorubicin, stronger effect = lower value
# [8] = H69AR cells, compound alone cytotoxicity
Structure (SMILES),viability [1],viability [2],viability [3],differential viability (reversal) ([4]; H69AR cells + 2 uM doxorubicin),"viability [4, 7] [%]","viability [4, 8] [%]",inhibition [5],inhibition [6]
CC1=C(C(=O)Nc2ccccc2C)C(c2ccc(C)o2)N2C(=O)CSC2=N1 (stereo unspecified),105% (inactive),106% (inactive),96.4% (inactive),8.25% (inactive),88.2,96.4,-9.04% (inactive),2.26% (inactive)
COCCOC(=O)C1=C(C)NC(C)=C(C(=O)OC(C)C)C1c1cccc([N+](=O)[O-])c1 (stereo unspecified),89% (inactive),65.2% (inactive),77.4% (inactive),-19% (inactive),96.4,77.4,1.56% (inactive),16.2% (inactive)
COc1cccc(-c2nnc(NC(=O)Cc3cccs3)s2)c1,88% (inactive),84.8% (inactive),82.6% (inactive),-14.2% (inactive),96.8,82.6,-5.34% (inactive),5.16% (inactive)
O=C(Nc1ccc(F)cc1)NC1CCN(Cc2nnnn2Cc2ccco2)CC1,92% (inactive),70.5% (inactive),88.2% (inactive),-0.315% (inactive),88.5,88.2,-5.21% (inactive),-7.9% (inactive)
C=CCn1c(SCn2nnc3ccccc3c2=O)nnc1-c1ccc(Br)cc1,97% (inactive),94.2% (inactive),89.1% (inactive),7.09% (inactive),82,89.1,43.2% (active),31.6% (active)
Cc1cc2ccccc2c(=O)n1CC(=O)N(C)c1ccc(F)cc1,102% (inactive),84.2% (inactive),102% (inactive),2.95% (inactive),98.9,102,-2.3% (inactive),-2.73% (inactive)
O=C(NCCCN1CCOCC1)c1cc(-c2ccc(Cl)cc2)on1,88% (inactive),103% (inactive),94.1% (inactive),15.9% (inactive),78.2,94.1,-6.8% (inactive),0.55% (inactive)
COc1ccc(OC)c(S(=O)(=O)Nc2ccccc2SC)c1,72% (inactive),83.7% (inactive),100% (inactive),18.9% (inactive),81,100,-5.34% (inactive),-1.45% (inactive)
O=C(Nc1cccc(NC(=O)c2ccco2)c1)c1ccc2c(c1)OCO2,106% (inactive),61% (inactive),82.4% (inactive),-4.39% (inactive),86.8,82.4,-1.18% (inactive),21.2% (inactive)
COCCCNCC(=O)Nc1ccc(OC(F)(F)F)cc1,102% (inactive),113% (inactive),98.5% (inactive),13% (inactive),85.5,98.5,-9.2% (inactive),-5.82% (inactive)
O=C(CSc1nc(-c2ccco2)cc(C(F)(F)F)n1)N1CCCc2ccccc21,109% (inactive),72.5% (inactive),84% (inactive),2.16% (inactive),81.9,84,-1.05% (inactive),-0.16% (inactive)
COc1ccc(NC(=O)N2CCC(c3nc(-c4cccs4)no3)CC2)cc1,121% (inactive),98.3% (inactive),95.6% (inactive),15.4% (inactive),80.2,95.6,-2.4% (inactive),0.73% (inactive)
Cc1noc(C)c1C(=O)N1CCN(C(=O)c2sc3cc(Cl)ccc3c2Cl)CC1,103% (inactive),106% (inactive),89% (inactive),8.48% (inactive),80.5,89,-5.14% (inactive),-1.64% (inactive)
CN1CCC(=C2c3ccccc3C=Cc3ccccc32)CC1,100% (inactive),52.6% (inactive),82.4% (inactive),9.07% (inactive),73.4,82.4,-0.65% (inactive),1% (inactive)
O=C(O)/C=C/c1ccc(O)c(O)c1,94% (inactive),69% (inactive),97.9% (inactive),5.39% (inactive),92.5,97.9,-0.39% (inactive),1% (inactive)
O=C(NCc1ccc2c(c1)OCO2)C1CCC(CNS(=O)(=O)c2ccccc2)CC1 (stereo unspecified),92% (inactive),78.9% (inactive),92.2% (inactive),-1.49% (inactive),93.7,92.2,0.52% (inactive),1.15% (inactive)
Cc1ccc(-n2ncc3c(=O)n(CC(=O)N4CCCc5ccccc54)cnc32)cc1C,82% (inactive),60.5% (inactive),90.8% (inactive),-10% (inactive),101,90.8,6.08% (inactive),-2.73% (inactive)
O=C1OC(c2ccc(O)cc2)(c2ccc(O)cc2)c2ccccc21,83% (inactive),48.8% (inactive),102% (inactive),4.57% (inactive),97.7,102,-2.73% (inactive),8.67% (inactive)
C=CCN(CC=C)C(=O)Nc1cc(Cl)ccc1OC,83% (inactive),95.3% (inactive),96.9% (inactive),0% (inactive),96.9,96.9,-8.77% (inactive),-3.27% (inactive)

Structure (SMILES),viability [1],viability [2],viability [3],differential viability (reversal) ([4]; H69AR cells + 2 uM doxorubicin),"viability [4, 7] [%]","viability [4, 8] [%]",inhibition [5],inhibition [6]
Cc1nnc(NC(=O)CCC(=O)N2CCC(C)CC2)s1,86% (inactive),105% (inactive),90.8% (inactive),1.93% (inactive),88.9,90.8,-3.01% (inactive),1.64% (inactive)
COc1cc(CC(=O)Oc2ccc3c(c2)OCO3)cc(OC)c1OC,98% (inactive),104% (inactive),84.8% (inactive),0.695% (inactive),84.2,84.8,-2.93% (inactive),2.91% (inactive)
Cn1c(=O)cc(OCCCC(=O)N2CCCCC2)c2ccccc21,98% (inactive),87.5% (inactive),91.5% (inactive),12% (inactive),79.5,91.5,-1.82% (inactive),0.98% (inactive)
CCSC(SCC)[C@H](O)[C@@H](O)[C@H](O)[C@H](O)CO,103% (inactive),104% (inactive),101% (inactive),6.02% (inactive),94.8,101,-5.19% (inactive),0% (inactive)
O=C(c1ccc(Cl)cc1)N1CCCOC1,89% (inactive),113% (inactive),92% (inactive),7.33% (inactive),84.7,92,-8.11% (inactive),-1.27% (inactive)
CCOC(=O)N1CCN(C(=O)c2cn(CC)c3cc(N4CCN(C)CC4)c(F)cc3c2=O)CC1,100% (inactive),101% (inactive),104% (inactive),1.33% (inactive),103,104,-7.26% (inactive),7.74% (inactive)
Cc1cc(C)cc(N2C(=O)C3C4C=CC(C4)C3C2=O)c1 (stereo unspecified),100% (inactive),109% (inactive),93% (inactive),7.94% (inactive),85,93,-3.15% (inactive),2.36% (inactive)
Cn1c(=O)c2c(ncn2CCO)n(C)c1=O,119% (inactive),91% (inactive),100% (inactive),7.42% (inactive),93,100,0% (inactive),0.67% (inactive)
CC(OC(=O)c1ccco1)C(=O)NCc1cccs1 (stereo unspecified),119% (inactive),90.3% (inactive),97.4% (inactive),-5.53% (inactive),103,97.4,-4.25% (inactive),-4.55% (inactive)
COc1cc(C2N=C(c3ccccc3)NO2)cc(Br)c1O (stereo unspecified),90% (inactive),87.5% (inactive),84.8% (inactive),-4.25% (inactive),89,84.8,-3.12% (inactive),-10% (inactive)
CC(=O)c1c(C)nn(C(C)CC(=O)O)c1C (stereo unspecified),113% (inactive),97.8% (inactive),97.5% (inactive),8.11% (inactive),89.3,97.5,-1.95% (inactive),-4.75% (inactive)
CC1(C)SC2[C@H](NC(=O)C(NC(=O)N3CCNC3=O)c3ccccc3)C(=O)N2C1C(=O)O (stereo partly specified),107% (inactive),80.2% (inactive),95.3% (inactive),1.74% (inactive),93.6,95.3,0.26% (inactive),2.67% (inactive)
CC(=O)N1CCc2cc(S(=O)(=O)NCCC(=O)Nc3cc(C)cc(C)c3)ccc21,95% (inactive),104% (inactive),95.6% (inactive),0.35% (inactive),95.3,95.6,-4.93% (inactive),-4% (inactive)
COC(=O)Cc1cc(=O)n(-c2ccccc2)[nH]1,95% (inactive),91.2% (inactive),87.9% (inactive),-0.48% (inactive),88.4,87.9,-9.45% (inactive),0.73% (inactive)
CCOC(=O)c1c(C(F)(F)C(F)(F)C(F)(F)C(F)(F)F)n[nH]c1C,63% (inactive),79.5% (inactive),76.8% (inactive),25.1% (inactive),51.7,76.8,-5.75% (inactive),4% (inactive)
O=C(O)CCn1[nH]c(=O)ccc1=O,87% (inactive),102% (inactive),97.3% (inactive),3.97% (inactive),93.4,97.3,-2.05% (inactive),1.77% (inactive)
O=C(NCCCN1CCN(Cc2ccccc2)CC1)C1CCN(c2nnc(-n3cccc3)s2)CC1,118% (inactive),97.1% (inactive),88.7% (inactive),4.26% (inactive),84.4,88.7,-4.93% (inactive),-1.82% (inactive)
CN1CC=C2C(C#N)=C(N)C(C#N)(C#N)C(Cc3ccccc3)C2C1 (stereo unspecified),85% (inactive),69% (inactive),84.6% (inactive),-2.88% (inactive),87.5,84.6,-8.22% (inactive),-7.26% (inactive)
